Laboratory results taken from ChEMBL document CHEMBL1122260, “Synthesis and biological activity of prostaglandin lactones” (J Med Chem, 1983).
Each block holds one compound with its values, some of them ahead of it. Calls of active or inactive are those of the source. The rule behind the calls is not given here.

Key:
Rattus norvegicus [1] = species: Rattus norvegicus; assay: Blood pressure potency in rat relative to PGE1 (100); compound is biphasic and weak.; type: functional, organism-based
Method in brief: (§1)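 Mature female albino rats, pentobarbital anesthesia (30 mg/kg ip, supplemented as needed), pretreated with atropine sulfate (0.08 mg sc) and pentolinium tartrate (2 mg iv). Test solutions or emulsions injected via femoral vein; carotid arterial pressure recorded by transducer. Change in mmHg (rise or fall) compared with standards: PGE1 for depressor, PGF2α for pressor responses.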

Gerbillinae [2] = assay: Gerbil colon stimulation relative to PGE1 (100); Range is between (0.3-1); type: functional
Method in brief: (§2)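 Isolated ascending colon from male gerbils (Meriones unguiculatus) mounted in de Jalon's solution (NaCl 154 mM, KCl 0.54 mM, CaCl2 0.27 mM, NaHCO3 1.78 mM, glucose 5.55 mM); isotonic contractions recorded with linear transducers in 5-mL baths.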

Rattus norvegicus [3] = species: Rattus norvegicus; assay: Blood pressure potency in rat relative to PGE1 (100); type: functional; method in brief: as §1
Gerbillinae [4] = assay: Gerbil colon stimulation relative to PGE1 (100); type: functional; method in brief: as §2
Rattus norvegicus [5] = species: Rattus norvegicus; assay: Blood pressure potency in rat relative to PGF2-alpha (100). Range is between (32-100).; type: functional; method in brief: as §1
Gerbillinae [6] = assay: Gerbil colon stimulation relative to PGE1 (100); Range from (0.1-0.3); type: functional; method in brief: as §2
Rattus norvegicus [7] = species: Rattus norvegicus; assay: Blood pressure potency in rat relative to PGE1 (100); value ranges from (0.1-0.3); type: functional; method in brief: as §1
Monkey [8] = assay: Plasma hydrolysis following 20 hr incubation with monkey plasma; type: functional, Cercopithecidae
Method in brief: (§3)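 Substrates incubated with saline (control), hog liver esterase, or rat, monkey or human blood plasma for 2 h or 20 h; released PGF2α quantified by radioimmunoassay as cross-reactivity with PGF2α antisera. PGF2α itself served as assay positive control. Substrate cross-reaction with the antisera determined separately.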

Rattus norvegicus [9] = assay: in vivo Urinary excretion of PGF2-alpha metabolite in rats, when administered sc (1 mg/rat) urinary excretion on day 2 Range is between (0.7-1.1).; type: functional, Urine
Rattus norvegicus [10] = species: Rattus norvegicus; assay: Plasma hydrolysis following 20 hr incubation with rat plasma; type: functional; method in brief: as §3
Sus scrofa [11] = species: Sus scrofa; assay: Plasma hydrolysis following 20 hr incubation with hog liver esterase; type: functional; method in brief: as §3
Homo sapiens [12] = species: Homo sapiens; assay: Plasma hydrolysis following 20 hr incubation with human plasma; type: functional; method in brief: as §3
Rattus norvegicus [13] = species: Rattus norvegicus; assay: Plasma hydrolysis following 2 hr incubation with rat plasma; type: functional; method in brief: as §3
Rattus norvegicus [14] = assay: in vivo Urinary excretion of PGF2-alpha metabolite in rats, when administered sc (1 mg/rat) urinary excretion on day 1 Range is between (1.3-1.6).; type: functional, Urine
[15] = Plasma hydrolysis of percent cross reaction of substrate with PGF2-alpha antisera; type: ADME, cell-free; method in brief: as §3
Sus scrofa [16] = species: Sus scrofa; assay: Plasma hydrolysis following 2 h incubation with hog liver esterase; type: functional; method in brief: as §3
Homo sapiens [17] = species: Homo sapiens; assay: Plasma hydrolysis following 2 hr incubation with human plasma; type: functional; method in brief: as §3
Monkey [18] = assay: Plasma hydrolysis following 2 hr incubation with monkey plasma; type: functional, Cercopithecidae; method in brief: as §3
Gerbillinae [19] = assay: Gerbil colon stimulation relative to PGE1 (100); Range is between (1-3); type: functional; method in brief: as §2
Rattus norvegicus [20] = species: Rattus norvegicus; assay: Blood pressure potency in rat relative to PGE1 (100). Range is between (0.1-3); type: functional; method in brief: as §1
Rattus norvegicus [21] = species: Rattus norvegicus; assay: Blood pressure potency in rat relative to PGF2-alpha (100); value ranges from (3-10); type: functional; method in brief: as §1
Gerbillinae [22] = assay: Gerbil colon stimulation relative to PGE1 (100); Range from (1-3); type: functional; method in brief: as §2
Rattus norvegicus [23] = species: Rattus norvegicus; assay: Blood pressure potency in rat relative to PGE1 (100). Range is between (10-32); type: functional; method in brief: as §1
Rattus norvegicus [24] = assay: in vivo Urinary excretion of PGF2-alpha metabolite in rats, when administered sc (1 mg/rat) urinary excretion on day. c1(27.2-31.1); type: functional, Urine
Rattus norvegicus [25] = species: Rattus norvegicus; assay: Blood pressure potency in rat relative to PGF2-alpha (100); value ranges from (0.3-1); type: functional; method in brief: as §1
Rattus norvegicus [26] = assay: in vivo urinary excretion of PGF2-alpha metabolite in rats, when administered sc (1 mg/rat) urinary excretion on day 2. Range is between (1.2-2.0); type: functional, Urine
Gerbillinae [27] = assay: Gerbil colon stimulation relative to PGE1 (100); Range from (0.3-1); type: functional; method in brief: as §2
Rattus norvegicus [28] = species: Rattus norvegicus; assay: Blood pressure potency in rat relative to PGF2-alpha (100). Range is between (0.3-1); type: functional; method in brief: as §1
Rattus norvegicus [29] = species: Rattus norvegicus; assay: Blood pressure potency in rat relative to PGE1 (100); value ranges from( 0.1-0.3); type: functional; method in brief: as §1
Gerbillinae [30] = assay: Gerbil colon stimulation relative to PGE1 (100); Ranges from (0.1-0.3); type: functional; method in brief: as §2
Rattus norvegicus [31] = species: Rattus norvegicus; assay: Blood pressure potency in rat relative to PGE1 (100); IA means inactive; type: functional, organism-based; method in brief: as §1
Rattus norvegicus [32] = species: Rattus norvegicus; assay: Blood pressure potency in rat relative to […]; T denotes toxic; type: organism-based; method in brief: as §1
Rattus norvegicus [33] = species: Rattus norvegicus; assay: Blood pressure potency in rat relative to PGF2-alpha (100). Range is between(3-10).
Gerbillinae [34] = assay: Gerbil colon stimulation relative to PGE1 (100); Range from (32-100); type: functional; method in brief: as §2
Rattus norvegicus [35] = assay: in vivo urinary excretion of PGF2-alpha metabolite in rats, when administered sc (1 mg/rat) urinary excretion on day 2; type: functional, Urine
Rattus norvegicus [36] = assay: in vivo urinary excretion of PGF2-alpha metabolite in rats, when administered sc (1 mg/rat) urinary excretion on day 1; type: functional, Urine
Rattus norvegicus [37] = species: Rattus norvegicus; assay: Blood pressure potency in rat relative to PGE1 (100); Range is between (1-3); type: functional; method in brief: as §1
Gerbillinae [38] = assay: Gerbil colon stimulation relative to PGE1 (100); Range is between (0.1-0.3); type: functional; method in brief: as §2
Rattus norvegicus [39] = assay: In vivo urinary excretion of PGF2-alpha metabolite in rats, when administered sc (1 mg/rat) urinary excretion on day 2 Range is between (2.2-5.6).; type: functional, Urine
Rattus norvegicus [40] = assay: In vivo urinary excretion of PGF2-alpha metabolite in rats, when administered sc (1 mg/rat) urinary excretion on day 1 Range is between (31.9-155).; type: functional, Urine

SMILES: O=C1CCC/C=C\C[C@H]2C(=O)C[C@@H](O)C2/C=C\[C@@H](CCc2ccccc2)O1 (stereo not given in full)
Relative potency (Rattus norvegicus [1]): Weak
Relative potency (Gerbillinae [2]): 0.3

SMILES: CCCCC[C@@H]1/C=C\C2[C@H](O)CC(=O)[C@@H]2CCCCCCC(=O)O1 (stereo not given in full)
Relative potency (Rattus norvegicus [3]): <0.1
Relative potency (Gerbillinae [4]): <0.1

SMILES: O=C1CCC/C=C\C[C@@H]2C(/C=C\[C@@H](CCc3ccccc3)O1)[C@H](O)C[C@@H]2O (stereo not given in full)
Relative potency (Gerbillinae [4]): <0.1
Relative potency (Rattus norvegicus [5]): 32

SMILES: CCCCC[C@@H]1/C=C\C2C(=O)CC(O)[C@@H]2C/C=C\CCCC(=O)O1 (stereo not given in full)
Relative potency (Gerbillinae [6]): 0.1
Relative potency (Rattus norvegicus [7]): 0.1

Cross reaction [15]: < 0.05%
SMILES: CCCCC[C@H](O)/C=C/C1[C@H](O)C[C@@H]2OC(=O)CCC/C=C\C[C@H]12 (stereo not given in full)
Hydrolysis (Monkey [8]): 0.3%
Urinary excretion (Rattus norvegicus [9]): 0.9 µg
Hydrolysis (Rattus norvegicus [10]): 0.8%
Hydrolysis (Sus scrofa [11]): 1.8%
Hydrolysis (Homo sapiens [12]): 0.4%
Hydrolysis (Rattus norvegicus [13]): 0.2%
Urinary excretion (Rattus norvegicus [14]): 1.4 µg
Hydrolysis (Sus scrofa [16]): 0.2%
Hydrolysis (Homo sapiens [17]): 0.06%
Hydrolysis (Monkey [18]): 0.06%
Relative potency (Gerbillinae [19]): 1
Relative potency (Rattus norvegicus [20]): 0.1

SMILES: C[C@@](O)(/C=C/C1[C@H](O)C[C@@H]2OC(=O)CCC/C=C\C[C@H]12)CCc1ccccc1 (stereo not given in full)
Relative potency (Rattus norvegicus [21]): 3
Relative potency (Gerbillinae [22]): 1

SMILES: CCCCC[C@H](O)/C=C/C1C(=O)C[C@@H]2OC(=O)CCC/C=C\C[C@H]12 (stereo not given in full)
Relative potency (Rattus norvegicus [23]): 10
Relative potency (Gerbillinae [2]): 0.3

Cross reaction [15]: 0.09%
SMILES: CCCCC[C@H](O)/C=C/C1[C@@H]2C[C@@H](O)[C@H]1C/C=C\CCCC(=O)O2 (stereo not given in full)
Hydrolysis (Monkey [8]): 15.5%
Hydrolysis (Rattus norvegicus [10]): 80.6%
Hydrolysis (Sus scrofa [11]): 100%
Hydrolysis (Homo sapiens [12]): 0.6%
Urinary excretion (Rattus norvegicus [24]): 27.2 µg
Hydrolysis (Rattus norvegicus [13]): 43%
Relative potency (Rattus norvegicus [25]): 0.3
Hydrolysis (Sus scrofa [16]): 28.3%
Urinary excretion (Rattus norvegicus [26]): 1.6 µg
Hydrolysis (Homo sapiens [17]): 0.2%
Hydrolysis (Monkey [18]): 2.4%
Relative potency (Gerbillinae [27]): 0.3

SMILES: CCCCC[C@](C)(O)/C=C/C1[C@@H]2C[C@@H](O)[C@H]1C/C=C\CCCC(=O)O2 (stereo not given in full)
Relative potency (Rattus norvegicus [28]): 0.3
Relative potency (Gerbillinae [4]): <0.1

SMILES: CCCCC[C@](C)(O)/C=C/C1[C@H](O)C[C@@H]2OC(=O)C(F)(F)CC/C=C\C[C@H]12 (stereo not given in full)
Relative potency (Rattus norvegicus [29]): 0.1
Relative potency (Gerbillinae [22]): 1

SMILES: CCCCC[C@@H]1/C=C\C2[C@H](O)C[C@H](O)[C@@H]2CCCCCCC(=O)O1 (stereo not given in full)
Relative potency (Rattus norvegicus [3]): <0.1
Relative potency (Gerbillinae [4]): <0.1

SMILES: CCCCC[C@@H]1/C=C\C2C=CC(=O)[C@@H]2C/C=C\CCCC(=O)O1 (stereo not given in full)
Relative potency (Rattus norvegicus [3]): 0.1
Relative potency (Gerbillinae [19]): 0.1

SMILES: O=C1CCC/C=C\C[C@@H]2C(/C=C\[C@@H](COc3ccccc3)O1)[C@H](O)C[C@@H]2O (stereo not given in full)
Relative potency (Gerbillinae [30]): 0.1
Relative potency (Rattus norvegicus [31]): inactive
Relative potency (Rattus norvegicus [32]): Toxic

SMILES: CCCCC[C@](C)(O)/C=C/C1[C@H](O)C[C@@H]2OC(=O)CCC/C=C\C[C@H]12 (stereo not given in full)
Relative potency (Gerbillinae [19]): 1
Relative potency (Rattus norvegicus [33]): 3

Cross reaction [15]: 2.4%
SMILES: CCCCC[C@@H](/C=C/C1[C@H](O)C[C@H](O)[C@@H]1C/C=C\CCCC(=O)O)OC(C)=O (stereo not given in full)
Hydrolysis (Monkey [8]): 9.4%
Hydrolysis (Rattus norvegicus [10]): 25.7%
Hydrolysis (Sus scrofa [11]): 85%
Hydrolysis (Homo sapiens [12]): 6.8%
Hydrolysis (Rattus norvegicus [13]): 18%
Hydrolysis (Sus scrofa [16]): 59.1%
Hydrolysis (Homo sapiens [17]): 3.3%
Hydrolysis (Monkey [18]): 3.6%

SMILES: CCCCC(C)(C)[C@H](O)/C=C/C1[C@H](O)C[C@@H]2OC(=O)CCC/C=C\C[C@H]12 (stereo not given in full)
Relative potency (Rattus norvegicus [7]): 0.1
Relative potency (Gerbillinae [34]): 32

Cross reaction [15]: 100%
SMILES: CCCCC[C@H](O)/C=C/[C@@H]1[C@@H](C/C=C\CCCC(=O)O)[C@@H](O)C[C@H]1O [DINOPROST]
Hydrolysis (Monkey [8]): 100%
Hydrolysis (Rattus norvegicus [10]): 100%
Hydrolysis (Sus scrofa [11]): 100%
Hydrolysis (Homo sapiens [12]): 100%
Hydrolysis (Rattus norvegicus [13]): 100%
Urinary excretion (Rattus norvegicus [35]): 14.5 µg
Hydrolysis (Sus scrofa [16]): 100%
Urinary excretion (Rattus norvegicus [36]): 252 µg
Hydrolysis (Homo sapiens [17]): 100%
Hydrolysis (Monkey [18]): 100%

SMILES: CCCCC[C@@H]1/C=C\C2CCC(=O)[C@@H]2C/C=C\CCCC(=O)O1 (stereo not given in full)
Relative potency (Gerbillinae [6]): 0.1
Relative potency (Rattus norvegicus [3]): <0.1

SMILES: CCCCC[C@@H]1/C=C\C2[C@H](O)CC(=O)[C@@H]2C/C=C\CCCC(=O)O1 (stereo not given in full)
Relative potency (Gerbillinae [19]): 1
Relative potency (Rattus norvegicus [37]): 1

Cross reaction [15]: 0.9%
SMILES: CCCCC[C@@H]1/C=C\C2[C@H](O)C[C@H](O)[C@@H]2C/C=C\CCCC(=O)O1 (stereo not given in full)
Relative potency (Gerbillinae [38]): 0.1
Hydrolysis (Monkey [8]): 41.7%
Hydrolysis (Rattus norvegicus [10]): 58.7%
Relative potency (Rattus norvegicus [3]): <0.1
Hydrolysis (Sus scrofa [11]): 75.6%
Hydrolysis (Homo sapiens [12]): 57.9%
Hydrolysis (Rattus norvegicus [13]): 51.4%
Urinary excretion (Rattus norvegicus [39]): 3.9 µg
Hydrolysis (Sus scrofa [16]): 55.3%
Urinary excretion (Rattus norvegicus [40]): 77.1 µg
Hydrolysis (Homo sapiens [17]): 55.6%
Hydrolysis (Monkey [18]): 8.4%
